In data set [1] the test system is NCI 60-cell line panel (60 human tumour cell lines). Put plainly: NCI in vitro 60-cell line screen. The class given is cell-based. The procedure, abridged:
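Test compounds were run in each of the 60 human tumour cell lines for 48 h of drug exposure. The data were summarised as a mean graph with COMPARE analysis.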

The nature of data set [2]: Pre-formulation / solubility. It is filed as physicochemical.
For data set [3], the system named is doxorubicin-resistant, oestrogen receptor negative human breast cancer xenograft MT-3/ADR. Put plainly: Antitumour activity in MT-3/ADR xenograft. The class given is in vivo.
Data set [4] deals with well-vascularised breast cancer HTX. The data set can be described thus: Antitumour activity in well-vascularised breast cancer HTX. The conditions noted are these: for antitumour activity at tolerated doses / antitumour activity at toxic dose levels: SD, i.p. It is filed as in vivo, human.
Data set [5] has as its system NCI 60-cell line panel (60 human tumour cell lines). The note with it: cited from earlier work.
For data set [6] the following is noted: at 30 min; ref Burger et al, 2007; cited from earlier work.
Data set [7] deals with two human renal cell cancer HTXs, a breast cancer HTX and a murine syngeneic colon cancer. The note with it: P<0.01; ref Burger et al, 2007; cited from earlier work.
The subject of a further data set is microtubules. The note with it: ref Bonezzi et al, 2009; cited from earlier work.
The next data set relates to endothelial cell. The note with it: in vitro; ref Bonezzi et al, 2009; cited from earlier work.
In another data set the test system is tumour blood vessels. The note with it: in vivo; ref Bonezzi et al, 2009; cited from earlier work.
The conditions of data set [8]: cited from earlier work.
The subject of another data set is advanced cancer. The conditions noted are these: phase I, ref Seckl et al, 2012, cited from earlier work.
Where [9] appears, read: ref Bradshaw and Westwell, 2004.

Counter-ions that a name gives are not always drawn. Like-named read-outs stand apart in the source and are kept apart here.

As to `COc1ccc2c(c1)[nH]c(=O)c1c3ccccc3cn21` [NSC 734237], the differential activity result in data set [1] was “reasonable, but inconclusive”. Moreover, the solubility result in [2] is “quite insoluble”. In data set [3] (MTD, i.p., d8–12, 15–19), the “antitumour activity at the MTD” value was “significant activity”. The antitumour activity entry in data set [3] (i.p., d8–12, 15–19) is “dose-dependent antitumour activity”. Also, in data set [3] (in vivo), the “CD31+ microvessel density (immunohistochemistry)” value is “dose-dependent reduction” and the “Ki-67 staining (immunohistochemistry)” value is recorded as “dose-dependent reduction”.
As for `COc1cc(-n2cncc2-c2ccc3ccccc3c2)cc(OC)c1OC` [water-soluble salt of NSC736992], the “density (size and number) of CD31+ blood vessels” value in data set [4] (alone or in combination) is “not affected”. In [4] (combination with carboplatin or taxol), the “efficacy in combination with carboplatin or taxol” value is “not increased”. Moreover, the “efficacy (additional studies)” value in data set [4] (same HTX, also with other treatment schedules) is reported as “moderate to borderline”.
With `Cc1cc(-c2nc3cc(F)ccc3s2)ccc1N` [5F 203], in data set [5] (NCI 60-cell line screen, ref Bradshaw and Westwell, 2004), the GI50 entry is reported as “low nanomolar”. In [5] (setting [9]), the “selectivity in NCI 60-cell line screen” value was “selectivity against breast and ovarian cancer sub-panels”.
As to `COc1ccc(C2=CN3C(=O)c4cc(OC)c(OC)cc4N=C[C@@H]3C2)cc1` [DRH-417], the IC50 in data set [5] (read-out: mean IC50, NCI 60-cell line panel, ref Burger et al, 2007) is 3 nM. Moreover, the peak plasma concentration in data set [6] is 171 nM. Moreover, the “antitumour activity in vivo” value in data set [7] is “marked activity”.
As to `COc1ccc(-c2cncn2-c2cc(OC)c(OC)c(OC)c2)cc1` [NSC733436], in [4], the “antitumour activity at tolerated doses” value is recorded as “moderate” and the “antitumour activity at toxic dose levels” value is “more pronounced”. The effect on microtubules entry with microtubules is on record as “disorganised microtubules”. For the same compound, in the data set on endothelial cell, the “effect on endothelial cell morphology and capillary formation” value is “selectively affected endothelial cell morphology and capillary formation”. Further, in the data set on tumour blood vessels, the “blood vessel shutdown and tumour necrosis” value was “caused blood vessel shutdown and tumour necrosis”.
On to `COc1cc(-n2cncc2-c2ccc3ccccc3c2)cc(OC)c1OC` [NSC736992], for which, in data set [4], the “antitumour activity at tolerated doses” value was “moderate” and the “antitumour activity at toxic dose levels” value was “more pronounced”. In addition, in the data set on microtubules, the effect on microtubules entry is on record as “disorganised microtubules”. In the data set on endothelial cell, the “effect on endothelial cell morphology and capillary formation” value was “selectively affected endothelial cell morphology and capillary formation”. In addition, the “blood vessel shutdown and tumour necrosis” value in the data set on tumour blood vessels was “caused blood vessel shutdown and tumour necrosis”.
On to `COc1ccc(-c2cncn2-c2cc(OC)c(OC)c(OC)c2)cc1F` [NSC736359], for which, in [4], the “antitumour activity at tolerated doses” value is given as “moderate” and the “antitumour activity at toxic dose levels” value is on record as “more pronounced”. Also, the effect on microtubules result in the data set on microtubules is on record as “disorganised microtubules”. For the same compound, the “effect on endothelial cell morphology and capillary formation” value in the data set with endothelial cell was “selectively affected endothelial cell morphology and capillary formation”. In the data set with tumour blood vessels, the “blood vessel shutdown and tumour necrosis” value was “caused blood vessel shutdown and tumour necrosis”.
`Cc1cc(-c2nc3cc(F)ccc3s2)ccc1NC(=O)[C@@H](N)CCCCN.Cl.Cl` [Phortress]: the water solubility result in data set [8] (setting [9]) is “water-soluble”. In addition, in the data set with advanced cancer (preliminary data), the MTD result is listed as “not reached” and the tolerability result is “well tolerated”. In the data set on advanced cancer (Thirty-three per cent of the patients), the “patients classified as having stable disease” value is reported as 14/42.
On to `COc1ccc(/C=C\c2cc(OC)c(OC)c(OC)c2)cc1O` [Combretastatin A-4, reference compound], for which the solubility result in [8] (ref Dark et al, 1997, Tozer et al, 2002) is listed as “poorly soluble”.

(Values after PMC5520516 (British Journal of Cancer, 2017).)
